Columns and labels:
Type in all cases: functional
CCRF-CEM [1] = assay: Growth inhibition of human CCRF-CEM cells assessed as cell growth at 0.01 uM incubated for 48 hrs by sulforhodamine B assay relative to control; settings: read-out: Activity
Summary of the method: (§1)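 NCI Developmental Therapeutics Program NCI60 panel. Compounds that were active in the 10 µM one-dose screen went on to dose–response testing. Growth at each concentration is expressed relative to untreated control (100%). GI50 (concentration giving 50% of maximal inhibition of proliferation) and TGI (concentration giving total growth inhibition) were derived from the curves.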

K562 = assay: Growth inhibition of human K562 cells assessed as cell growth at 0.01 uM incubated for 48 hrs by sulforhodamine B assay relative to control; settings: read-out: Activity
NCI-H322M = assay: Growth inhibition of human NCI-H322M cells assessed as cell growth at 0.01 uM incubated for 48 hrs by sulforhodamine B assay relative to control; settings: read-out: Activity
NCI-H522 = assay: Growth inhibition of human NCI-H522 cells assessed as cell growth at 0.01 uM incubated for 48 hrs by sulforhodamine B assay relative to control; settings: read-out: Activity
COLO 205 = assay: Growth inhibition of human COLO 205 cells assessed as cell growth at 0.01 uM incubated for 48 hrs by sulforhodamine B assay relative to control; settings: read-out: Activity; summary of the method: as §1
HCC 2998 [2] = assay: Growth inhibition of human HCC 2998 cells assessed as cell growth at 0.01 uM incubated for 48 hrs by sulforhodamine B assay relative to control; settings: read-out: Activity; summary of the method: as §1
KM12 = assay: Growth inhibition of human KM12 cells assessed as cell growth at 0.01 uM incubated for 48 hrs by sulforhodamine B assay relative to control; settings: read-out: Activity
LOX IMVI = assay: Growth inhibition of human LOX IMVI cells assessed as cell growth at 0.01 uM incubated for 48 hrs by sulforhodamine B assay relative to control; settings: read-out: Activity
IGROV-1 = assay: Growth inhibition of human IGROV-1 cells assessed as cell growth at 0.01 uM incubated for 48 hrs by sulforhodamine B assay relative to control; settings: read-out: Activity
SN12C = assay: Growth inhibition of human SN12C cells assessed as cell growth at 0.01 uM incubated for 48 hrs by sulforhodamine B assay relative to control; settings: read-out: Activity
BT-549 = assay: Growth inhibition of human BT-549 cells assessed as cell growth at 0.01 uM incubated for 48 hrs by sulforhodamine B assay relative to control; settings: read-out: Activity
T47D [3] = assay: Growth inhibition of human T47D cells assessed as cell growth at 0.01 uM incubated for 48 hrs by sulforhodamine B assay relative to control; settings: read-out: Activity
SK-MEL-28 = assay: Growth inhibition of human SK-MEL-28 cells assessed as cell growth at 0.1 uM incubated for 48 hrs by sulforhodamine B assay relative to control; settings: read-out: Activity
CAKI-1 = assay: Growth inhibition of human CAKI-1 cells assessed as cell growth at 0.1 uM incubated for 48 hrs by sulforhodamine B assay relative to control; settings: read-out: Activity; summary of the method: as §1
DU-145 [4] = assay: Growth inhibition of human DU-145 cells assessed as cell growth at 0.1 uM incubated for 48 hrs by sulforhodamine B assay relative to control; settings: read-out: Activity; summary of the method: as §1
MCF7 = assay: Growth inhibition of human MCF7 cells assessed as cell growth at 0.1 uM incubated for 48 hrs by sulforhodamine B assay relative to control; settings: read-out: Activity
MDA-MB-468 = assay: Growth inhibition of human MDA-MB-468 cells assessed as cell growth at 0.1 uM incubated for 48 hrs by sulforhodamine B assay relative to control; settings: read-out: Activity
CCRF-CEM [5] = assay: Growth inhibition of human CCRF-CEM cells assessed as cell growth at 1 uM incubated for 48 hrs by sulforhodamine B assay relative to control; settings: read-out: Activity; summary of the method: as §1
HOP-92 [6] = assay: Growth inhibition of human HOP-92 cells assessed as cell growth at 1 uM incubated for 48 hrs by sulforhodamine B assay relative to control; settings: read-out: Activity
SK-MEL-2 [7] = assay: Growth inhibition of human SK-MEL-2 cells assessed as cell growth at 1 uM incubated for 48 hrs by sulforhodamine B assay relative to control; settings: read-out: Activity
DU-145 [8] = assay: Growth inhibition of human DU-145 cells assessed as cell growth at 1 uM incubated for 48 hrs by sulforhodamine B assay relative to control; settings: read-out: Activity; summary of the method: as §1
SR = assay: Growth inhibition of human SR cells assessed as cell growth at 100 uM incubated for 48 hrs by sulforhodamine B assay relative to control; settings: read-out: Activity
HOP-62 = assay: Growth inhibition of human HOP-62 cells assessed as cell growth at 100 uM incubated for 48 hrs by sulforhodamine B assay relative to control; settings: read-out: Activity
HOP-92 [9] = assay: Growth inhibition of human HOP-92 cells assessed as cell growth at 100 uM incubated for 48 hrs by sulforhodamine B assay relative to control; settings: read-out: Activity
SF-268 = assay: Growth inhibition of human SF-268 cells assessed as cell growth at 100 uM incubated for 48 hrs by sulforhodamine B assay relative to control; settings: read-out: Activity
SK-MEL-2 [10] = assay: Growth inhibition of human SK-MEL-2 cells assessed as cell growth at 100 uM incubated for 48 hrs by sulforhodamine B assay relative to control; settings: read-out: Activity
RXF 393 = assay: Growth inhibition of human RXF 393 cells assessed as cell growth at 100 uM incubated for 48 hrs by sulforhodamine B assay relative to control; settings: read-out: Activity
Hs-578T = assay: Growth inhibition of human Hs-578T cells assessed as cell growth at 100 uM incubated for 48 hrs by sulforhodamine B assay relative to control; settings: read-out: Activity
NCI-H23 = assay: Growth inhibition of human NCI-H23 cells incubated for 48 hrs by sulforhodamine B assay
Summary of the method: (§2)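 NCI60 panel at the NCI Developmental Therapeutics Program. Only compounds active in the 10 µM screen went to dose-response testing. GI50, the concentration giving 50% of maximal inhibition of proliferation, and TGI, the concentration giving total growth inhibition, were derived from the dose-response curves.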

HCC 2998 [11] = assay: Growth inhibition of human HCC 2998 cells incubated for 48 hrs by sulforhodamine B assay
HT-29 = assay: Growth inhibition of human HT-29 cells incubated for 48 hrs by sulforhodamine B assay; summary of the method: as §2
SW-620 = assay: Growth inhibition of human SW-620 cells incubated for 48 hrs by sulforhodamine B assay
Summary of the method: (§3)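 NCI DTP 60-line human tumour panel. Dose-response curves were run only for ligands active in the initial 10 µM screen. GI50 (concentration giving 50% of maximal inhibition of proliferation) and TGI (concentration giving total growth inhibition) were derived from these curves.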

SNB-19 = assay: Growth inhibition of human SNB-19 cells incubated for 48 hrs by sulforhodamine B assay; summary of the method: as §3
MDA-MB-435 = assay: Growth inhibition of human MDA-MB-435 cells incubated for 48 hrs by sulforhodamine B assay; summary of the method: as §2
T47D [12] = assay: Growth inhibition of human T47D cells incubated for 48 hrs by sulforhodamine B assay; summary of the method: as §3
[13] = read-out: LC50 (the source's name)

Nc1c(C(=O)Nc2ccccc2)sc2nc3c(cc12)CN(Cc1ccccc1)CC3
growth at 0.01 µM (CCRF-CEM [1]): 96% | growth at 0.01 µM (K562): 98% | growth at 0.01 µM (NCI-H322M): 93% | growth at 0.01 µM (NCI-H522): 89% | growth at 0.01 µM (COLO 205): 100% | growth at 0.01 µM (HCC 2998 [2]): 90% | growth at 0.01 µM (KM12): 100% | growth at 0.01 µM (LOX IMVI): 94% | growth at 0.01 µM (IGROV-1): 95% | growth at 0.01 µM (SN12C): 94% | growth at 0.01 µM (BT-549): 97% | growth at 0.01 µM (T47D [3]): 99% | growth at 0.1 µM (SK-MEL-28): 93% | growth at 0.1 µM (CAKI-1): 86% | growth at 0.1 µM (DU-145 [4]): 107% | growth at 0.1 µM (MCF7): 86% | growth at 0.1 µM (MDA-MB-468): 98% | growth at 1 µM (CCRF-CEM [5]): 92% | growth at 1 µM (HOP-92 [6]): 74% | growth at 1 µM (SK-MEL-2 [7]): 101% | growth at 1 µM (DU-145 [8]): 74% | growth at 100 µM (SR): 19% | growth at 100 µM (HOP-62): -24% | growth at 100 µM (HOP-92 [9]): -30% | growth at 100 µM (SF-268): 9% | growth at 100 µM (SK-MEL-2 [10]): 4% | growth at 100 µM (RXF 393): -5% | growth at 100 µM (Hs-578T): -6% | GI50 (NCI-H23): 21.7 µM | LC50 (50% lethal concentration) (NCI-H23): > 100 µM | TGI (NCI-H23): > 100 µM | GI50 (HCC 2998 [11]): 76.1 µM | TGI (HCC 2998 [11]): > 100 µM | CC50 (HCC 2998 [11]; [13]): > 100 µM | GI50 (HT-29): 24.7 µM | LC50 (HT-29): > 100 µM | TGI (HT-29): > 100 µM | GI50 (SW-620): 20.8 µM | LC50 (concentration killing 50% of cells) (SW-620): > 100 µM | TGI (SW-620): > 100 µM | GI50 (SNB-19): 18.3 µM | LC50 (SNB-19): > 100 µM | TGI (SNB-19): > 100 µM | GI50 (MDA-MB-435): 3.43 µM | TGI (MDA-MB-435): 71.6 µM | CC50 (MDA-MB-435; [13]): > 100 µM | GI50 (T47D [12]): 16.2 µM | TGI (T47D [12]): > 100 µM | CC50 (T47D [12]; [13]): > 100 µM

Source: ChEMBL document CHEMBL4715736, “Identification of anticancer agents based on the thieno[2,3-b]pyridine and 1H-pyrazole molecular scaffolds” (2016)
